This is an account of results in ChEMBL document CHEMBL4480464, “Bioactive Dimeric Acylphloroglucinols from the Mexican Fern Elaphoglossum paleaceum” (J Nat Prod, 2019).

In general, pIC50 refers to −log10 of the IC50, conventionally taken in molar units. A higher pIC50 goes with a small IC50.

pIC50: −log10 of the molar value. The source made the active and inactive calls. The rule behind the calls is not given here. Bounds are passed on as bounds.

Series [1] is described as follows: Selectivity index, ratio of IC50 for human HSF30 cells to IC50 for human PC3 cells. The note with it: HSF30 cells and PC3 cells, read-out: Ratio IC50. Format: toxicity. The method, boiled down:
(§1)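 SI calculated as IC50 in HFS-30 fibroblasts divided by IC50 in each cancer line, all from the 72 h sulforhodamine B assay.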

Series [2] in a line: Selectivity index, ratio of IC50 for human HSF30 cells to IC50 for human SiHa cells. Type of series: toxicity. Particulars: HSF30 cells and SiHa cells, read-out: Ratio IC50. The method, boiled down:
as §1

The next series relates to PC-3. In words: Cytotoxicity against human PC3 cells measured after 72 hrs by sulforhodamine B assay. Particulars: PC-3, 72 h. Type of series: functional, cell-based. The method, boiled down: (§2)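 Sulforhodamine B assay on human cancer lines in RPMI-1640 with 10% FBS, 104 cells/mL, 37 °C, 5% CO2. Treated in triplicate at about 70% confluence with 0.16–20 μg/mL sample in DMSO for 72 h. IC50 taken as concentration giving 50% of control growth, from a log10 concentration versus % viable cells plot.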

Series [3] in a line: Cytotoxicity against human HSF30 cells measured after 72 hrs by sulforhodamine B assay. Format: cell-based. The method, boiled down:
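HFS-30 normal human skin fibroblasts grown in DMEM with 10% FBS at 37 °C, 5% CO2. Treated in triplicate at about 70% confluence with 0.16–20 μg/mL sample in DMSO for 72 h. Sulforhodamine B read-out. IC50 is concentration giving 50% of control growth.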
In general terms: In SRB staining, fixed cells bind dye roughly in proportion to their protein.

The test system of another series is MCF7. In words: Cytotoxicity against human MCF7 cells measured after 72 hrs by sulforhodamine B assay. Format: functional, cell-based. Particulars: MCF7, 72 h. The method, boiled down: as §2
Series [4] can be described thus: Selectivity index, ratio of IC50 for human HSF30 cells to IC50 for human MCF7 cells. Type of series: toxicity. Particulars: HSF30 cells and MCF7 cells, read-out: Ratio IC50. The method, boiled down:
as §1

Series [5] in a line: Selectivity index, ratio of IC50 for human HSF30 cells to IC50 for human HF6 cells. The method, boiled down: as §1
A short description of series [6]: Cytotoxicity against human HF6 cells measured after 72 hrs by sulforhodamine B assay. Format: functional, cell-based. The method, boiled down: as §2
For another series, the system named is SiHa. Kind of series: Cytotoxicity against human SiHa cells measured after 72 hrs by sulforhodamine B assay. Type of series: functional, cell-based. The method, boiled down:
as §2

For series [7], the system named is RAW264.7. In words: Cytotoxicity against LPS-induced mouse RAW264.7 cells assessed as cell killing at 92 to 185 uM measured after 24 hrs by resazurin dye based fluorescence assay. Particulars: raw264.7, 24 h. The method, boiled down:
(§3)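 After the 24 h LPS (1 μg/mL) plus compound exposure and nitrite sampling, RAW264.7 wells given fresh DMEM-F12 with 10% heat-inactivated FBS plus resazurin (2 mM stock). Incubated a further 10 h at 37 °C, 5% CO2. Viability read as resorufin fluorescence. Vehicle Tween 80. Three independent experiments, mean ± SD.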
Background: The colour change of resazurin is a common sign of viable cells or microbes.

The target in series [8] is T1, Amine oxidase [flavin-containing] B (Rattus norvegicus, UniProt P19643).
T1 sequence (P19643 whole entry): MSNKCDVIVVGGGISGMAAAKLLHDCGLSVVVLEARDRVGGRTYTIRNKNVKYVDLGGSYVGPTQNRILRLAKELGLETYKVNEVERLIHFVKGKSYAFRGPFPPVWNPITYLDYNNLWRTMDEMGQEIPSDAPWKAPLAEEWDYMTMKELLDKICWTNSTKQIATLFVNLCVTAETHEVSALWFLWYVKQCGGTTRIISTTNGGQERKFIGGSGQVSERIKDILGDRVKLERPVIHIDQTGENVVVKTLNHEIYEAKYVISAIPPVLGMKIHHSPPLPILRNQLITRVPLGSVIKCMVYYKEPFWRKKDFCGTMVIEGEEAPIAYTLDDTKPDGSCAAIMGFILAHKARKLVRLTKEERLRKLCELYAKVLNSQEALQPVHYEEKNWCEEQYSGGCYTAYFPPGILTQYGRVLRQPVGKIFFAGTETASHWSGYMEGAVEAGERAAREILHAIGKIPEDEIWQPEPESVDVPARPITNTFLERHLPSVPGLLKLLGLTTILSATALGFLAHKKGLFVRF
Kind of series: Inhibition of Wistar rat brain MAOB using kynuramine as substrate preincubated for 15 mins followed by substrate addition and measured after 15 mins by fluorescence assay. The method, boiled down:
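Enzyme: unpurified mitochondrial homogenate from brains (cerebellum removed) of adult male Wistar rats (180−220 g), adjusted to 2500 μg/mL protein in PBS pH 7.4. Samples dissolved in 10% DMSO, tested over 0.1−100 μg/mL. Kynuramine 1 mM substrate; pargyline 10 μM as MAO-B-selective reference. Both incubations at 37 °C; stopped with 2 M NaOH. 4-Hydroxyquinoline read at ex 315/em 380 nm. Triplicate; IC50 as mean ± standard error.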

Series [9] relates to RAW264.7. Kind of series: Antiinflammatory activity in mouse RAW264.7 cells assessed as inhibition of LPS-induced nitric oxide production at 46 uM after 24 hrs by Griess assay. Type of series: functional, cell-based. The method, boiled down:
(§4)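 Murine RAW264.7 macrophages in DMEM-F12 with 10% heat-inactivated FBS, no antibiotics, 37 °C, 5% CO2. Cells (2 × 10^5 cells/mL) preincubated 1 h, then compound added in Tween 80 vehicle, then stimulated with LPS 1 μg/mL for 24 h. Nitrite in medium measured by Griess reagent, absorbance 540 nm, quantified against NaNO2 standard curve. Triplicate, mean ± SEM.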
Background: Griess reagent forms a coloured azo dye with nitrite.

Series [10] concerns the target T2, Amine oxidase [flavin-containing] A (Rattus norvegicus, UniProt P21396).
T2 sequence (P21396 whole entry): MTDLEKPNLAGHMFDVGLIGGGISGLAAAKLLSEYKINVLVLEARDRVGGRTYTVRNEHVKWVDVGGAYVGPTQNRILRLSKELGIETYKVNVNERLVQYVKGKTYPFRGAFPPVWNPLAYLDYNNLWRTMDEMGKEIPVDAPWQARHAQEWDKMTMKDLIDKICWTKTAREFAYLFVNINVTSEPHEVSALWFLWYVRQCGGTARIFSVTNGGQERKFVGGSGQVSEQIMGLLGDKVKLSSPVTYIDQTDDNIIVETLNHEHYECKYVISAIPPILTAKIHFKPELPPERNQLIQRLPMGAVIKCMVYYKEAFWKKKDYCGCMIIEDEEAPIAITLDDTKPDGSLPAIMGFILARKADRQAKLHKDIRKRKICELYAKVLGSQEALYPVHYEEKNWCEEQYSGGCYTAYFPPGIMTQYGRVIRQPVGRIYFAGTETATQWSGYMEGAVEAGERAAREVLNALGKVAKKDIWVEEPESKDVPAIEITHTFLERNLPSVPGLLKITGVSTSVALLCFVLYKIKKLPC
Kind of series: Inhibition of Wistar rat brain MAOA using kynuramine as substrate preincubated for 15 mins followed by substrate addition and measured after 15 mins by fluorescence assay. The method, boiled down: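 Unpurified mitochondrial homogenate from brains of male Wistar rats (180–220 g), adjusted to 2500 μg/mL protein in PBS pH 7.4. Sample from 10% DMSO stock, tested over 0.1–100 μg/mL. Enzyme and sample preincubated 15 min at 37 °C, kynuramine (1 mM) added, incubated 15 min at 37 °C, stopped with 2 M NaOH. Triplicate.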

The subject of series [11] is RAW264.7. In words: Cytotoxicity against LPS-induced mouse RAW264.7 cells assessed as effect on cell viability at 46 uM measured after 24 hrs by resazurin dye based fluorescence assay. The note with it: raw264.7, 24 h. The method, boiled down:
as §3

The next series is filed under the species Rattus norvegicus. In words: Selectivity index, ratio of IC50 for Wistar rat brain MAOB to Wistar rat brain MAOA.
A short description of series [12]: Cytotoxicity against LPS-induced mouse RAW264.7 cells assessed as cell viability at 82 uM measured after 24 hrs by resazurin dye based fluorescence assay. The note with it: LPS-induced RAW264.7 cells, read-out: Activity. The method, boiled down: as §3
The test system of series [13] is RAW264.7. Kind of series: Cytotoxicity against LPS-induced mouse RAW264.7 cells assessed as cell killing at 123 to 164 uM measured after 24 hrs by resazurin dye based fluorescence assay. The note with it: raw264.7, 24 h. The method, boiled down:
as §3

For series [14], the system named is RAW264.7. Kind of series: Cytotoxicity against LPS-induced mouse RAW264.7 cells assessed as effect on cell viability at 41 uM measured after 24 hrs by resazurin dye based fluorescence assay. Particulars: raw264.7, 24 h. The method, boiled down: as §3
In series [15] the test system is RAW264.7. In words: Antiinflammatory activity in mouse RAW264.7 cells assessed as inhibition of LPS-induced nitric oxide production at 41 uM after 24 hrs by Griess assay. Type of series: functional, cell-based. The method, boiled down:
as §4

Regarding `COc1cc([C@@H]2c3cc4c(cc3[C@H](O)[C@H]3COC(=O)[C@H]23)OCO4)cc(OC)c1OC` [PODOFILOX], the results for the selectivity ratio in series [1], in series [2] and in [4] were 0.11, 0.02 and 0.45, respectively. For the same compound, the negative logarithm of the IC50 (pIC50) with PC-3 is 6.70; in series [3] it was 8.70; in the series on MCF7 it was 8.30; in [6], 6.00; with SiHa, 7.00. Besides, the “Ratio IC50” value in series [5] was 0.002.

With `CC(=O)O[C@H]1C(=O)[C@@]2(C)[C@H]([C@H](OC(=O)c3ccccc3)[C@]3(O)C[C@H](OC(=O)[C@H](O)[C@@H](NC(=O)c4ccccc4)c4ccccc4)C(C)=C1C3(C)C)[C@]1(OC(C)=O)CO[C@@H]1C[C@@H]2O` [PACLITAXEL], the pIC50 was 6.82 in the series on PC-3; 8.70 in series [3]; 7.30 with MCF7; 5.80 in series [6]; 5.85 in the series with SiHa. Moreover, the “Ratio IC50” value in series [5] is 0.001.

Turning to `CCCC(=O)c1c(OC)cc(O)c(CC2=C(O)[C@](C)(C/C=C(\C)CCC=C(C)C)C(O)=C(C(C)=O)C2=O)c1O`, the values for the selectivity ratio in series [1], in series [2] and in series [4] were 0.005, 0.002 and 0.0002, respectively. For the same compound, the negative logarithm of the IC50 (pIC50) with PC-3 was 5.77; in [3] it was 8.05; in series [8] it was 5.33; in the series on MCF7, less than 5.00; in series [6], less than 5.00; in series [10] it was 4.51. In the series on SiHa, the negative logarithm of the IC50 (pIC50) was 5.22. For the same compound, the Activity with RAW264.7 [7] is 100%; in the series on RAW264.7 [11], “Non-Toxic”. Besides, in the series on RAW264.7 [9], the inhibition entry is “Active”. For the same compound, the “Ratio IC50” value was 0.0005 in series [5] and 0.1 in the series filed under Rattus norvegicus.

`C#CCN(C)Cc1ccccc1` [PARGYLINE]: the negative logarithm of the IC50 (pIC50) in [8] was 6.66.

`CCCC(=O)c1c(O)c(CC2=C(O)[C@](C)(C/C=C(\C)CCC=C(C)C)C(O)=C(C(C)=O)C2=O)c(O)c(CC=C(C)C)c1OC`: the selectivity ratio turned out to be 0.029 in series [1], 0.015 in series [2] and 0.0025 in series [4]. Also, the viability at 24 h, 82 µM in [12] turned out to be 50%. Also, the pIC50 is 5.54 with PC-3; 7.10 in series [3]; 5.36 in series [8]; less than 5.00 in the series with MCF7; 5.19 in series [6]; 5.89 in series [10]. Also, the negative-log IC50 (pIC50) with SiHa was 5.25. For the same compound, the values for the Activity in the series on RAW264.7 [13] and in the series on RAW264.7 [14] were 100% and “Non-Toxic”, respectively. In addition, the results for the “Ratio IC50” value (in series [5]; in the series listed under Rattus norvegicus) were 0.013 and 3.5, respectively. Also, the inhibition result in the series on RAW264.7 [15] is “Active”.
